From ChEMBL document CHEMBL4699439, “Design and development of novel N-(pyrimidin-2-yl)-1,3,4-oxadiazole hybrids to treat cognitive dysfunctions” (Bioorg Med Chem, 2019)
Active and inactive are the calls of the source. The calls are words filed in the database; no cut-off is given here.

Columns and labels:
[1] = Antioxidant activity assessed as DPPH radical scavenging activity at 20 uM after 30 mins under dark condition by DPPH assay relative to control; assay type: functional
Method in brief: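 Test compound at 20 µM (solution strength) mixed with 0.5 mM DPPH solution and kept in the dark for 30 min. Absorbance read at 517 nm. % inhibition = (A0−At)/A0 × 100. Ascorbic acid used as standard. Run in triplicate.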

[2] = biological target: T1, Acetylcholinesterase (Homo sapiens, UniProt P22303); assay: Inhibition of human erythrocyte AChE using acetylthiocholine iodide as substrate preincubated for 10 mins followed by substrate addition and measured for 10 mins by DTNB reagent based Ellman's method; assay type: tissue-based
[3] = biological target: Cholinesterase (Homo sapiens, UniProt P06276); assay: Inhibition of human serum BChE using butyrylthiocholine iodide as substrate preincubated for 10 mins followed by substrate addition and measured for 10 mins by DTNB reagent based Ellman's method; assay type: cell-free
Method in brief: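 Enzyme is BChE from human serum, 0.02 units/ml in 0.1% gelatin pH 7.4, preincubated with compound 10 min at 37 °C. Then 0.1 M phosphate containing 340 µM DTNB and 550 µM BTCI added. A412 followed 10 min at 37 °C. DMSO ≤1%. IC50 from nonlinear log-inhibitor fit, n=3.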

[4] = biological target: Acetylcholinesterase (Electrophorus electricus, UniProt O42275); assay: Inhibition of recombinant Electric eel AChE incubated for 15 mins by amplex red reagent based fluorescence assay
[5] = biological target: Cholinesterase (Equus caballus, UniProt P81908); assay: Inhibition of equine serum BChE using butyrylthiocholine iodide as substrate incubated for 30 mins followed by substrate addition and measured for 20 mins by Ellman's method
[6] = Effective permeability of compound in PBS buffer at pH 7.4 at 25 ug/ml incubated for 20 hrs by PAMPA-BBB assay
[7] = Acute toxicity in Swiss albino mouse assessed as tremor at 500 mg/kg, po measured for 14 days; assay type: organism-based; details: in vivo, 336 h, time 14 day
Method in brief: (§1)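 Adult male Swiss albino mice, 25-30 g, dosed orally following OECD 423 at various doses up to 500 mg/kg. Watched at 30 min, 2 h, 4 h and 24 h for autonomic and behavioural changes. Followed for 14 days for tremors, convulsions, salivation, diarrhea, lethargy, sleep and coma.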

[8] = test system: Mus musculus; assay: (§2) Antioxidant activity in scopolamine-induced memory impairment Swiss albino mouse model assessed as reduction in scopolamine-induced oxidative stress by measuring decrease in malondialdehyde level at 10 mg/kg, po administered once daily for 7 days and administered with scopolamine at 30 mins after compound challenge on 7th day by TBARS assay; assay type: functional, organism-based; details: time 7.0 day
Method in brief: (§3)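 Male Swiss albino mice, six per group. Compound suspended in 0.3% w/v CMC, given p.o. once daily for 7 days. Scopolamine HBr 0.5 mg/kg i.p., in water, given 30 min after dosing on day 7. After behavioural tests, whole brain homogenised in 10 mM PBS pH 7.4 and supernatant used. Protein by Lowry method. For MDA (TBARS), supernatant incubated 2 h at 37 °C, TCA-precipitated, heated with 0.67% thiobarbituric acid at 50 °C for 10 min, A532, expressed as moles MDA/mg protein. For nonprotein thiol (Sedlak–Lindsay), TCA supernatant in Tris-EDTA pH 8.9 reacted with DTNB, A412 within 5 min, expressed as µM/mg protein.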

[9] = Acute toxicity in Swiss albino mouse assessed as diarrhea at 500 mg/kg, po measured for 14 days; assay type: organism-based; details: in vivo, 336 h, time 14 day; method in brief: as §1
[10] = in vitro; details: human, SH-SY5Y cells
[11] = biological target: T1, Acetylcholinesterase; assay: Inhibition of human AChE-induced amyloid beta(1 to 42) aggregation incubated for 48 hrs by thioflavin-T fluorescence method; details: dose microM 5-20, time 48.0 hrs
Method in brief: (§4)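 Aβ1-42 (10 µM) incubated with hAChE ([…]) with or without compound (5, 10 and 20 µM) at 37 °C for 48 h, DMSO below 1%. ThT then added at 5 µM. Fluorescence read at ex 485/em 528 nm. % inhibition taken from intensities with vs without inhibitor. Run in triplicate.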

[12] = Acute toxicity in Swiss albino mouse assessed as convulsion at 500 mg/kg, po measured for 14 days; assay type: organism-based; details: in vivo, 336 h, time 14 day; method in brief: as §1
[13] = Acute toxicity in Swiss albino mouse assessed as feeding behavior at 500 mg/kg, po observed for 24 hrs; assay type: organism-based; details: in vivo; method in brief: as §1
[14] = Acute toxicity in Swiss albino mouse assessed as mortality at 500 mg/kg, po observed for 24 hrs; assay type: organism-based; details: in vivo; method in brief: as §1
[15] = test system: Mus musculus; assay: (§5) Reversal of scopolamine-induced memory cognitive memory impairment in po dosed Swiss albino mouse assessed as increase in transfer latency time administered once daily for 7 days and administered with scopolamine at 30 mins after compound challenge on 7th day and measured during acquisition trial on day 7 by passive avoidance test; assay type: functional, organism-based; details: dose mg/kg 2.5-10, time 7.0 day
Method in brief: (§6)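 Dosing as for the Y-maze: p.o. in CMC daily for 7 days, scopolamine 0.5 mg/kg i.p. on day 7, six mice per group. Apparatus is a two-compartment lit/dark box. Acquisition begins 5 min after scopolamine, with the mouse held in the lit side for 30 s. Latency to enter the dark side recorded as transfer latency time. No foot shock in the retention trial.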

[16] = test system: Mus musculus; assay: as §5, with “retention” for “acquisition”; assay type: functional, organism-based; details: dose mg/kg 2.5-10, time 7.0 day; method in brief: as §6
[17] = Acute toxicity in Swiss albino mouse assessed as sleep at 500 mg/kg, po measured for 14 days; assay type: organism-based; details: in vivo, 336 h, time 14 day; method in brief: as §1
[18] = test system: Mus musculus; assay: as §2, with “increase” for “decrease”, “SOD” for “malondialdehyde”, “day” for “day by TBARS assay”; assay type: functional, organism-based; details: time 7.0 day
Method in brief: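 Same mouse dosing and brain supernatant preparation as the oxidative-stress assays. For SOD, supernatant mixed with reagent containing 0.1 mM EDTA, 24 µM NBT and 50 mM Na2CO3, plus hydroxylamine hydrochloride. Assay at pH 10.2, absorbance read at 560 nm.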

[19] = biological target: T1, Acetylcholinesterase; assay: Non-competitive inhibition of human erythrocyte AChE using acetylthiocholine iodide as substrate at 0.15 to 0.6 uM preincubated for 10 mins followed by substrate addition and measured for 10 mins by Ellman's method based Line-weaver Burk plot analysis; assay type: tissue-based
[20] = Acute toxicity in Swiss albino mouse assessed as lacrimation at 500 mg/kg, po observed for 24 hrs; assay type: organism-based; details: in vivo; method in brief: as §1
[21] = Acute toxicity in Swiss albino mouse assessed as salivation at 500 mg/kg, po measured for 14 days; assay type: organism-based; details: in vivo, 336 h, time 14 day; method in brief: as §1
[22] = test system: Mus musculus; assay: as §2, with “increase” for “decrease”, “total non-protein thiol” for “malondialdehyde”, “day” for “day by TBARS assay”; assay type: functional, organism-based; details: time 7.0 day; method in brief: as §3
[23] = test system: Mus musculus; assay: as §5, with “spontaneous alteration rate” for “transfer latency time”, “for 5 mins” for “during acquisition trial”, “Y-maze” for “passive avoidance”; assay type: functional, organism-based; details: dose mg/kg 2.5-10, time 7.0 day
Method in brief: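 Male Swiss albino mice, six per group. Compound given p.o. in 0.3% CMC daily for 7 days, at 2.5, 5 or 10 mg/kg. Scopolamine 0.5 mg/kg i.p. given 30 min after the day-7 dose. Each mouse placed in a three-arm Y-maze and arm entries and alternations recorded over 5 min. % alternation = alternations/(total entries−2) × 100.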

[24] = biological target: T1, Acetylcholinesterase; assay: Inhibition of human AChE-induced amyloid beta(1 to 42) aggregation at Abeta:compound concentration ratio of 1:2 incubated for 48 hrs by thioflavin-T fluorescence method; method in brief: as §4
[25] = test system: Mus musculus; assay: Ex vivo inhibition of Swiss mouse brain AChE using ACTI as substrate at 10 mg/kg, po administered once daily for 7 days and administered with scopolamine at 30 mins after compound challenge on 7th day and measured on day 7 by Ellman's method; assay type: functional, organism-based; details: time 7.0 day
Method in brief: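 Male Swiss albino mice dosed p.o. daily for 7 days in 0.3% CMC. Scopolamine 0.5 mg/kg i.p. given 30 min after the day-7 dose. Brain homogenate supernatant incubated with 0.1 M phosphate pH 7.4 and DTNB for 10 min at 37 °C. ATCI then added from a 7.5 mM stock. A412 followed for 10 min. Expressed as ACh hydrolysed/min/mg protein (Lowry).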

[26] = test system: SH-SY5Y; assay: Neuroprotection against amyloid beta (25 to 35)-induced toxicity in human SH-SY5Y cells assessed as cell viability at 10 uM preincubated for 2 hrs followed by incubation with amyloid beta (25 to 35) for 24 hrs relative to control; assay type: functional; details: time 26 hrs, read-out: Activity

Sequence of Cholinesterase (Homo sapiens, UniProt P06276) (P06276 whole entry): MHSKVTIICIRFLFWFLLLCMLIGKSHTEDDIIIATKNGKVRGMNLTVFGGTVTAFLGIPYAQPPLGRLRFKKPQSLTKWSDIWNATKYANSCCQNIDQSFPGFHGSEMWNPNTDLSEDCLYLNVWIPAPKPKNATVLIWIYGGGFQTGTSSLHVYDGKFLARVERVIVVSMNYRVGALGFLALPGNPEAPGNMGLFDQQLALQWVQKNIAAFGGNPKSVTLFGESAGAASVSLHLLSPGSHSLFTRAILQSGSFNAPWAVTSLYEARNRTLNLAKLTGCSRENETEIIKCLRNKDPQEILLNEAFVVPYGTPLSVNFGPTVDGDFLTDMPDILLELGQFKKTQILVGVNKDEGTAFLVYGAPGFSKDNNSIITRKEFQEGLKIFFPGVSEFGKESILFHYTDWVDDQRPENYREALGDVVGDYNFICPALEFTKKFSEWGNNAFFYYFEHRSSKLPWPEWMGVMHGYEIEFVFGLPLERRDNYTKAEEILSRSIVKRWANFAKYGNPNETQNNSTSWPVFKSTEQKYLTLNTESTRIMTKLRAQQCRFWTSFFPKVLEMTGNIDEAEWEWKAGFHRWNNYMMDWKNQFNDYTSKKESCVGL
T1 sequence (P22303 whole entry): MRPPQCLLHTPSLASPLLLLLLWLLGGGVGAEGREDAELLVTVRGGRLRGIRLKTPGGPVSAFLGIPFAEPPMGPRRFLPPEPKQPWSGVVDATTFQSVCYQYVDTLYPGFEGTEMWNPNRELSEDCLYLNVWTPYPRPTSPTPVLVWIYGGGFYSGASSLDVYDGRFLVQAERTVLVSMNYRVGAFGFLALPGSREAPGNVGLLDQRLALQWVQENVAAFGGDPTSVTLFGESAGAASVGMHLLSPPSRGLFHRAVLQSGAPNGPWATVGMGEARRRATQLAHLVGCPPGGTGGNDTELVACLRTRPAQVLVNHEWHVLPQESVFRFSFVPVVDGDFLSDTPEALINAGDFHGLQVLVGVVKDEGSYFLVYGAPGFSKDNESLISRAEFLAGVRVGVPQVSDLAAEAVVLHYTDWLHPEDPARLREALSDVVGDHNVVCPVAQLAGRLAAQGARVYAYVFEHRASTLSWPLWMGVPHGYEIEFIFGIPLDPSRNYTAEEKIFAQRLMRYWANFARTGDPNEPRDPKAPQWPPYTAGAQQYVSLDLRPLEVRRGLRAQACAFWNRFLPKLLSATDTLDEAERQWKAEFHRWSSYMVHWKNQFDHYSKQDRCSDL
Sequence of Acetylcholinesterase (Electrophorus electricus, UniProt O42275) (O42275 whole entry): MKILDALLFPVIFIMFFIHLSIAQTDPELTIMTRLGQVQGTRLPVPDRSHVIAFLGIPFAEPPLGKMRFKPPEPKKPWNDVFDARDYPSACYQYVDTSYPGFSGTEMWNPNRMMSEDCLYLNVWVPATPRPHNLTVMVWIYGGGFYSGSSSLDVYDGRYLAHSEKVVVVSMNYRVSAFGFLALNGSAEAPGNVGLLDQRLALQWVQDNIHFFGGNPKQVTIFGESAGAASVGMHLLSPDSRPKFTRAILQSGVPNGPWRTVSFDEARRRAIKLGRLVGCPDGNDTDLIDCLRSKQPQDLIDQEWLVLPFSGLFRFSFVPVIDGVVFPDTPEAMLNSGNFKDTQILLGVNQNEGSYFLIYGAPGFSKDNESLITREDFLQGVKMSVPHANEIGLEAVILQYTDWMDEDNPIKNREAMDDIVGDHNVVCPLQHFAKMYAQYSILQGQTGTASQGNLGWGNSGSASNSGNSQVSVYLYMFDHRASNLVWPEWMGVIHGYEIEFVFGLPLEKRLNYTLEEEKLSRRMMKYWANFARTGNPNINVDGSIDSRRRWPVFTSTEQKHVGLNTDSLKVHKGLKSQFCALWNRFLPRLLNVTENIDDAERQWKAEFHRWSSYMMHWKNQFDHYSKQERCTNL
Sequence of Cholinesterase (Equus caballus, UniProt P81908) (P81908 whole entry): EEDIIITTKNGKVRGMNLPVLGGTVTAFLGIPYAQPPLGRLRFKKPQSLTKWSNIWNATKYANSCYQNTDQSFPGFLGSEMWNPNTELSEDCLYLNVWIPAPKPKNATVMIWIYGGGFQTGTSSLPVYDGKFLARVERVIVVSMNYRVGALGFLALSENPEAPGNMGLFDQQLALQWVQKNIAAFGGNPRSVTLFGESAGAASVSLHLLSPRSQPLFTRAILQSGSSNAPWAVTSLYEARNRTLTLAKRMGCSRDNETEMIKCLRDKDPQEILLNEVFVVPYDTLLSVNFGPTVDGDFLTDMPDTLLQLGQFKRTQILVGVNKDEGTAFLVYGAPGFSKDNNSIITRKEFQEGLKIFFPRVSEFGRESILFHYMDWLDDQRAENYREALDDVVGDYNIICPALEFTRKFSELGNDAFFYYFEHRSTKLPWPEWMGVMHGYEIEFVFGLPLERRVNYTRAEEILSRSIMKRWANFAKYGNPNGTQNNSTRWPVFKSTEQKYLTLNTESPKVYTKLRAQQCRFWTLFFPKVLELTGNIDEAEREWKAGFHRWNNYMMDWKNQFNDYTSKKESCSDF

Structure (SMILES) | inhibition [1] | IC50 [2] | IC50 [3] | other results
Fc1ccc(-c2nnc(Nc3ncccn3)o2)cc1 | 41.9% | 2.4 µM | > 50.1 µM | –
C#CCOc1ccc(-c2cc(-c3ccc(OCCN4CCOCC4)cc3)nc(N)n2)cc1 | – | – | – | IC50 [4]: 0.304 µM; IC50 [5]: 0.666 µM
COc1cc2c(cc1OC)C(=O)C(CC1CCN(Cc3ccccc3)CC1)C2 (configuration not stated) | < 20% | – | – | –
Cc1ccc(-c2nnc(Nc3ncccn3)o2)cc1 | < 20% | 1.62 µM | > 50.1 µM | –
O=[N+]([O-])c1ccccc1-c1nnc(Nc2ncccn2)o1 | 51.8% | 3.39 µM | > 50.1 µM | –
Clc1ccccc1-c1nnc(Nc2ncccn2)o1 | < 20% | > 5.01 µM | > 50.1 µM | –
Clc1ccc(-c2nnc(Nc3ncccn3)o2)cc1 | 46.2% | 2.88 µM | > 50.1 µM | –
c1ccc(-c2nnc(Nc3ncccn3)o2)cc1 | 51.4% | 2.04 µM | > 50.1 µM | –
Brc1ccc(-c2nnc(Nc3ncccn3)o2)cc1 | 47.8% | 3.72 µM | 22.9 µM | –
Oc1ccc(-c2nnc(Nc3ncccn3)o2)cc1 | 63.4% | 1.74 µM | > 50.1 µM | Papp at 20 h, 25 ug/ml [6]: 3.23 ×10⁻⁶ cm/s
O=C1O[C@H]([C@@H](O)CO)C(O)=C1O | 64.6% | – | – | –
Brc1cccc(-c2nnc(Nc3ncccn3)o2)c1 | 47.9% | 3.31 µM | 20.4 µM | –
O=[N+]([O-])c1ccc(-c2nnc(Nc3ncccn3)o2)cc1 | < 20% | > 5.01 µM | > 50.1 µM | –
COc1ccc(-c2nnc(Nc3ncccn3)o2)cc1 | 45.8% | 1.55 µM | > 50.1 µM | –
c1cnc(Nc2nnc(-c3cccc4ccccc34)o2)nc1 | 60% | 0.302 µM | 12 µM | Activity [7]: Non-Toxic; Activity [8]: Active; Activity [9]: Non-Toxic; IC50 at 24 h [10]: 79.4 µM; inhibition [11]: Dose-dependent effect; Activity [12]: Non-Toxic; Activity [13]: Non-Toxic; Activity [14]: Non-Toxic; Papp at 20 h, 25 ug/ml [6]: 5.82 ×10⁻⁶ cm/s; Activity [15]: Dose-dependent effect; Activity [16]: Dose-dependent effect; Activity [17]: Non-Toxic; Activity [18]: Active; Ki [19]: 0.17 µM; Activity [20]: Non-Toxic; Activity [21]: Non-Toxic; Activity [22]: Active; Activity [23]: Dose-dependent effect; inhibition [24]: Active; inhibition [25]: Active
Brc1ccc(CSc2nnc(CSc3nc4ccccc4s3)o2)cc1 | – | – | – | viability at 10 µM [26]: 95.7%
COc1cc(-c2nnc(Nc3ncccn3)o2)cc(OC)c1OC | 57.7% | 1.23 µM | > 50.1 µM | Papp at 20 h, 25 ug/ml [6]: 4.21 ×10⁻⁶ cm/s
COc1ccc(-c2nnc(Nc3ncccn3)o2)cc1OC | 49.5% | 1.91 µM | > 50.1 µM | –
Oc1ccccc1-c1nnc(Nc2ncccn2)o1 | 58.8% | > 5.01 µM | > 50.1 µM | –
